# hERG rescue: compounds protecting human hERG from proarrhythmic drug block; activation (rescue from dofetilide block), less the hit threshold, % at 10 µM; CHO-hERG, FluxOR thallium flux, dofetilide IC70 present; 310,000 compounds, 0.51% hits; Q12809;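 active means activation above the mean of controls blocked by dofetilide plus 5 SD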;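 further: thallium influx through hERG after potassium depolarization seen as dye fluorescence rise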
# Target sequence (Q12809 whole entry, looked up): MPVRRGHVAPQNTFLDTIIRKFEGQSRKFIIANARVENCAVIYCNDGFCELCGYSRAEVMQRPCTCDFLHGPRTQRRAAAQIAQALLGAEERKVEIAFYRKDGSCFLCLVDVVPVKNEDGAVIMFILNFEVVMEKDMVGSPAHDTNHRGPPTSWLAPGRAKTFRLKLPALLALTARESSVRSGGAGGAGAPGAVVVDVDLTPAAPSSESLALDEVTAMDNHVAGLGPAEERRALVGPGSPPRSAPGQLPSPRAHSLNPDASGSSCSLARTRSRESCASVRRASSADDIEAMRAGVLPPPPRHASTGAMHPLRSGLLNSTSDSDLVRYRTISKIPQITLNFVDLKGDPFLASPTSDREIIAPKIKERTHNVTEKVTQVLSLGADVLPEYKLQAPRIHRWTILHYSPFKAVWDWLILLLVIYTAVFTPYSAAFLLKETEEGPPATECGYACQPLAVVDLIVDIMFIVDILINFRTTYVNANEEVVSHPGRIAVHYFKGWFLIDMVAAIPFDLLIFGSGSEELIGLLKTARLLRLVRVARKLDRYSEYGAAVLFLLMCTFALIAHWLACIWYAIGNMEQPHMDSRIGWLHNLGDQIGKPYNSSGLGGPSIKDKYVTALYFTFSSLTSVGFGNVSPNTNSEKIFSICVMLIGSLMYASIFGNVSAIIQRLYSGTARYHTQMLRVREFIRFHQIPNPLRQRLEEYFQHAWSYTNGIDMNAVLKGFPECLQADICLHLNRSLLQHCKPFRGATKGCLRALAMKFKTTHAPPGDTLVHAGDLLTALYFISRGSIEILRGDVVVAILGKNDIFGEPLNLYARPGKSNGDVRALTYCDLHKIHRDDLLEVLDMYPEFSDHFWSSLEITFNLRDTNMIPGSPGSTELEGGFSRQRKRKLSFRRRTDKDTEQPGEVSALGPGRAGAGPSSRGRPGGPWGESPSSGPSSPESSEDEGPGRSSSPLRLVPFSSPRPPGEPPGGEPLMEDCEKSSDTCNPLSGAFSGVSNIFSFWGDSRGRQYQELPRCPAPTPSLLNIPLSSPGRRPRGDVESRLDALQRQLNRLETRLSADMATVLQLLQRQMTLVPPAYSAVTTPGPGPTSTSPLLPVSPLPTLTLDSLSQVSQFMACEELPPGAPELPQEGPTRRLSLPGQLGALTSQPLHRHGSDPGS
# KCNK9 block: blocks the human KCNK9 two-pore domain potassium channel. Q9NPC2. HEK293 KCNK9, FluxOR thallium flux fluorescence; hits give low values. B-score at 10 µM. 310,000 compounds, 1.2% hits;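 active means ratio B-score over 3 SD below the library mean, with starting fluorescence within 5 SD of its mean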;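 further: negative B-score means less thallium flux so channel inhibition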
# KCNQ1 pot: potentiates or activates the human KCNQ1 potassium channel; P51787; CHO-K1 KCNQ1, thallium flux FluxOR fluorescence; hits give high values; B-score at 10 µM; 310,000 compounds, 0.35% hits; AID 2648;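 active means fluorescence ratio B-score, a plate-corrected score, at least three library SD, with initial intensity B-score within 5 SD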
#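 Assay system: CHO-K1 cells stably expressing KCNQ1; Medium: assay buffer with matched DMSO; Also added: K+/Tl+ depolarizing stimulus; Dosing: single dose; Timing: dye 90 min, compound 20 min, room temperature; Measured by: kinetic FluxOR thallium fluorescence, 10-s 1-Hz baseline, 110-s post-stimulus read; Read-out: peak-minus-minimum fluorescence over initial fluorescence, negative-control normalized, B-scored.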
# KCNK3 inh: human KCNK3 channel inhibition, primary screen; O14649; CHO-KCNK3 thallium flux, FluxOR fluorescence; hits give low values; B-score at 10 µM; 340,000 compounds, 0.84% hits;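 active means B-score under library mean minus 4 SD, starting fluorescence ratio at most library mean plus 5 SD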;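 further: more negative B-score means stronger inhibition of thallium flux through KCNK3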
# KCNQ1 inh: inhibitors of human KCNQ1 potassium channel. 310,000 compounds, 1.3% hits. B-score at 10 µM. AID 2642. CHO-K1 KCNQ1, FluxOR thallium flux fluorescence; hits give high values;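 active means compounds whose thallium flux B-score, printed positive for inhibition, exceeds three library SD while starting fluorescence stays within three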;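 further: channel opened by potassium depolarization with thallium stimulus after 20 min compound exposure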
# Kir21 block: blocks the mouse Kir2.1 inward-rectifier potassium channel; B-score at 10 µM; P35561; 310,000 compounds, 0.85% hits; HEK293-Kir2.1, FluxOR thallium flux fluorescence; hits give low values;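 active means fluorescence ratio B-score at or below minus 3 SD of library scores, with starting-brightness B-score within 2 SD, cut at about -4.2 in these data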;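 further: channel flux triggered by added potassium and thallium sulfate stimulus; B-score of peak minus minimum fluorescence over baseline after thallium stimulus; more negative B-score means stronger Kir2.1 block with less thallium influx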
# KCNK9 block conf: human KCNK9 inhibitor confirmation. 4,900 compounds, 43% hits. AID 492992. HEK293 KCNK9 cells, FluxOR thallium flux fluorescence. shares compounds with KCNK9 block. inhibition, % at 10 µM;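 active means thallium signal inhibited by more than 5 SD of the compound-free buffer control wells, on both duplicate plates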;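 further: 0% = assay buffer control wells without compound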
# Kir21 sel: mouse Kir2.1 off-target activity of KCNK9 modulators | shares compounds with KCNK9 block | Kir2.1 cells, FluxOR thallium flux fluorescence | inhibition, % at 10 µM | 4,900 compounds, 4% hits;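 active means thallium signal drop more than 5 SD beyond the mean of the no-compound control wells, seen in both duplicate plates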;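 further: signal is fluorescence rise after thallium addition divided by baseline fluorescence; plate controls were assay buffer only for no effect and full block by chlorpromazine control for full effect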
# HEK293 Tl ctr: second check of KCNK9 modulator effects in non-induced HEK293 cells; shares compounds with KCNK9 block; FluxOR thallium flux; inhibition, % at 10 µM; 4,900 compounds, 40% hits; AID 492997;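 active means thallium signal drop beyond 5 SD of the untreated control mean, on both duplicate plates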;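 further: plate controls were buffer only IC0 wells for no effect and SID17386958 at its maximal inhibitory level for full effect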
# * marks the source's active call; other numbers are inactive results; i = inactive; . = no result shown; ! = not active in a repeat. In the library only some 3.7% were active in any assay of this set; here they are far more common.
SMILES,hERG rescue,KCNK9 block,KCNQ1 pot,KCNK3 inh,KCNQ1 inh,Kir21 block,KCNK9 block conf,Kir21 sel,HEK293 Tl ctr
Cc1ccc(C)c(N2CCN(C(=O)c3cc4c(C)nc5ccccc5c4o3)CC2)c1,-4,-8.8*,i,i,i,-1,35%*,i,i
CCOC(=O)c1cc(-c2ccc(C)cc2)n(CCC(=O)N2CCN(c3ccccn3)CC2)c1C,-5,i,i,i,i,0.51,.,.,.
C=CCn1c(Br)nc2c1c(=O)n(C)c(=O)n2C,-7,i,i,i,i,2,.,.,.
COc1ccc(OC)c(N=c2ssnc2Cl)c1,-14,i,i,i,i,-1.9,.,.,.
CCCc1ccc(Oc2cn[nH]c2-c2ccc(O)c(C)c2O)cc1,-16,-9.9*,i,i,i,-0.03,56%*,i,44%*
O=C(O)c1cccc(CSc2nc(-c3ccccc3)cc(C(F)(F)F)n2)c1,-18,i,i,i,i,0.09,.,.,.
COc1ccc(NC(=O)CNS(=O)(=O)c2ccc(Cl)cc2)cc1,-2,i,i,i,i,0.71,.,.,.
O=C(CSc1ccc(-c2ccncc2)nn1)N1CCCCC1,-5,i,i,i,i,1.2,.,.,.
COc1cccc(CN2CC(C(=O)NCCCn3ccnc3C)CCC2=O)c1 (stereo not drawn),-3,i,i,i,i,-0.52,.,.,.
Cc1ccccc1OCc1n(CC(=O)OC2CC(C)CCC2C(C)C)c2ccccc2[n+]1C (stereo not drawn),-30,-17*,i,-13*,8*!,-15*,70%*,78%*!,i
COc1cc2ccccc2cc1C(=O)N1CC(C)CC(C)C1 (stereo not drawn),-18,i,i,i,i,0.44,.,.,.
COc1cccc(C2CC(c3ccc(C)cc3)=NN2C(=O)c2ccccc2F)c1OC (stereo not drawn),-2,i,i,i,i,1.6,.,.,.
Cc1cc(C)n(-c2nnc(C)n2/N=C/c2cc(Br)ccc2OCc2ccccc2)n1,-14,-8.6*,i,i,i,0.48,41%*,i,i
Cc1cc(C)nc(NS(=O)(=O)c2ccc(NC(=O)C3(c4ccc([N+](=O)[O-])cc4)CCCC3)cc2)n1,-5,i,i,i,i,0.68,.,.,.
O=C(/C=C1\NC2(CCCC2)Cc2ccccc21)C(=O)N/N=C/c1ccc(O)c(O)c1,-17,-10*,i,i,i,-1.4,48%*,i,30%*
COc1ccc(C)cc1N(C(=O)c1ccccc1F)c1nc2ccccc2s1,-13,-9.7*,i,i,i,-1.8,46%*,i,36%*
CN(C(=O)c1cc(S(=O)(=O)N2CCc3ccccc32)cn1C)C1CCCCC1,-12,i,i,i,i,-0.03,.,.,.
CC1CC(C)CN(C(=O)c2ccc3c(c2)N(Cc2ccccc2)CCS3)C1 (stereo not drawn),-7,-8.2*,i,-12*,i,-1.5,51%*,i,34%*
Cc1cc(C)cc(CC2CC(=O)N(c3ccc4c(c3)OCCO4)C2=O)c1 (stereo not drawn),-3,i,i,i,i,-1.1,i,i,i
CN(CC(=O)Nc1ccccc1Oc1ccccc1)Cc1ccccc1F,-20,-13*,i,i,i,-5.1*,78%*,47%*,42%*
COc1ccc2cc3cc(C(=O)NCc4cccnc4)oc3nc2c1,-8,i,i,i,i,-0.15,.,.,.
Oc1ccc(/C=N/Nc2cc(N3CCCC3)nc(N3CCCC3)n2)cc1,-6,i,i,i,i,0.52,.,.,.
Clc1nc(-c2cccnc2)nc2scc(-c3ccccc3)c12,-9,i,i,i,i,-0.08,.,.,.
Cc1ccc(S(=O)(=O)Nc2ccccc2C(=O)Nc2nc(-c3ccc(F)cc3)cs2)cc1,-16,-10*,i,i,i,-1.5,64%*,i,39%*
CCCCn1nc(C(=O)NC2CCCCCC2)c2ccccc2c1=O,.,.,.,i,.,.,.,.,.
SMILES,hERG rescue,KCNK9 block,KCNQ1 pot,KCNK3 inh,KCNQ1 inh,Kir21 block,KCNK9 block conf,Kir21 sel,HEK293 Tl ctr
Cc1nc(-c2cccc(S(=O)(=O)N3CCCCCC3)c2)cs1,-6,i,i,i,i,-1.7,i,i,i
CC(/C=N/NC(=O)c1ccccc1F)c1ccccc1 (stereo not drawn),-7,i,i,i,i,0.45,.,.,.
CC(Sc1ccccc1)C(=O)N1CCN(S(=O)(=O)c2cccc(Br)c2)CC1 (stereo not drawn),-7,i,i,i,i,-3.3,.,.,.
CN1CCN(c2nnc(-c3ccccc3)c(-c3ccccc3)n2)CC1,-8,i,i,i,i,-0.32,.,.,.
CCOc1ccccc1C(=O)Oc1cc(C)[nH]c(=O)c1[N+](=O)[O-],-1,i,i,i,i,-0.37,.,.,.
CCn1c(=N)c(S(=O)(=O)c2ccc(C)cc2)cc2c(=O)n3ccccc3nc21,-2,i,i,.,i,-1.3,.,.,.
CC1=CC2=NC(=O)/C(=C\c3cccn3CCOc3cc(C)ccc3C)C(=N)N2O1,-11,-8.8*,i,i,i,-1.3,66%*,i,29%*
CC1CCC(C(C)C)C(OC(=O)Cn2nnc3c(cnn3-c3ccccc3)c2=O)C1 (stereo not drawn),-20,i,i,i,i,-1.3,.,.,.
O=C(O)c1ccccc1NC(=S)NC(=O)c1sc2ccccc2c1Cl,-4,i,i,i,i,-0.98,.,.,.
CCN(CC(=O)NC(=O)NCc1ccccc1)Cc1ccccc1,-12,i,i,i,i,-1.3,i,i,26%*
Cc1ccc(C)c(OCCn2c(=O)c3c(ncn3C3CCCC3)n(Cc3ccccc3)c2=O)c1,-13,i,i,i,i,-0.7,i,i,i
COc1cccc(N2CCN(C(=O)CCSCc3ccccc3F)CC2)c1,-21,i,i,i,i,1.1,i,i,i
Cc1cc(C(=O)CSc2ncnc3ccccc23)c(C)n1C1CC1,.,.,.,i,.,.,.,.,.
CC(C)(C)n1nc2c(c1NC(=O)COc1ccc(Cl)cc1)CSC2,-12,-11*,i,i,i,1.5,45%*,i,50%*

# Bioassay records: PubChem BioAssay, Johns Hopkins Ion Channel Center
